PMC4652583 (Organic letters, 2012)
Values belong to the molecule of their own block, whether it stands above or below them. Ends that are not written are not given here.

Columns and labels:
[1] = target: T1, Ube1 (Homo sapiens, UniProt P22314); experiment: ATP-PPi exchange kinetics catalyzed by Ube1; format: biochemical
T1 sequence (P22314 1-1058): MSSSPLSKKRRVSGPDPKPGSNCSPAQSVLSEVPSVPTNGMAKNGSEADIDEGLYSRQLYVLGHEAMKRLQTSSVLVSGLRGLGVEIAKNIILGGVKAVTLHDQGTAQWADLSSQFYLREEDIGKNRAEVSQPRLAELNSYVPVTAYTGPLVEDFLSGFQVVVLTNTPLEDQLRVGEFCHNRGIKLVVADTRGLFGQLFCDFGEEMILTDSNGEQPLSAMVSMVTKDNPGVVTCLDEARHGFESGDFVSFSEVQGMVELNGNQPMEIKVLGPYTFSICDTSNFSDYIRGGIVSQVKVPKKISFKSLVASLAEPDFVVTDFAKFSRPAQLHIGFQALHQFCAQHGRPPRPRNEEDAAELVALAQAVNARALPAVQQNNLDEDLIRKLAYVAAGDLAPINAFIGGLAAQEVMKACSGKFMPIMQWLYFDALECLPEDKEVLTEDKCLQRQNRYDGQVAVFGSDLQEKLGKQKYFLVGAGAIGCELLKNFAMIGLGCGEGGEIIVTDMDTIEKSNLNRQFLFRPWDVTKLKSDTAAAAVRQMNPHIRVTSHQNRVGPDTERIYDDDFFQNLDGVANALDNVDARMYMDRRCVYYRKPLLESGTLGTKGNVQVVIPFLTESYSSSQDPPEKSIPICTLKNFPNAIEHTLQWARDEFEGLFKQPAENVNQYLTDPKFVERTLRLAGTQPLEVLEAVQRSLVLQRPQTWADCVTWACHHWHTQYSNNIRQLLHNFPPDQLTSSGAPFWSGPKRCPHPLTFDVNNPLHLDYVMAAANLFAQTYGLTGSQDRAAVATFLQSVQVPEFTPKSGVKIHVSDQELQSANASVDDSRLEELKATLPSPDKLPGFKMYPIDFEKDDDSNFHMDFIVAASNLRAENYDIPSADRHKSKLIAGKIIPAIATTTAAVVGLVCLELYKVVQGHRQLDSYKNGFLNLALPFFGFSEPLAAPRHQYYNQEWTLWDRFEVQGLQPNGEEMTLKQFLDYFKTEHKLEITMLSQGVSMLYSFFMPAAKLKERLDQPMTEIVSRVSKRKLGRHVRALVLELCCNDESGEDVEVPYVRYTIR

[2] = target: T1, Ube1; experiment: Competitive inhibition of UB transfer to Ube1; format: biochemical
Outline: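 Increasing concentrations of test peptide were incubated with 1 µM UB and reacted with Ube1 (E1). UB~E1 thioester conjugate formed in each reaction was measured by Western blot.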

[3] = system: myeloma and lymphoma; details: in clinical trials for myeloma and lymphoma; ref [9]; cited from earlier work
[4] = system: Nedd8 E1; details: ref [8]; cited from earlier work
[5] = substrate: CC(C)[C@H](N)C(=O)N[C@@H](CCC(N)=O)C(=O)N[C@@H](CCCNC(=N)N)C(=O)N[C@@H](Cc1ccc(O)cc1)C(=O)N[C@@H](Cc1c[nH]c2ccccc12)C(=O)NCC(=O)NCC(=O)O; experiment: ATP-PPi exchange kinetics catalyzed by Ube1; format: biochemical, human; details: other: ATP-PPi exchange catalyzed by Ube1
[6] = substrate: CC(C)[C@H](N)C(=O)N[C@@H](Cc1c[nH]c2ccccc12)C(=O)N[C@@H](CCCNC(=N)N)C(=O)N[C@@H](Cc1ccccc1)C(=O)N[C@@H](Cc1c[nH]cn1)C(=O)NCC(=O)NCC(=O)O; experiment: ATP-PPi exchange kinetics catalyzed by Ube1; format: biochemical, human; details: other: ATP-PPi exchange catalyzed by Ube1

kcat/K1/2 ([1]; ATP-PPi exchange catalyzed by Ube1): 1.28 M⁻¹ s⁻¹ | saturation of Ube1 ([1]; at a concentration as high as 500 µM in the ATP-PPi exchange reaction): could not saturate Ube1
Molecule: VLRLRGG [P1]
inhibition of UB loading on E1 ([2]; at a concentration as high as 1 mM, 1 µM UB, Western blot): cannot significantly inhibit UB loading on E1

IC50 [2]: 220 µM
Molecule: VYRFYGG [P4]

IC50 [2]: 266 µM
Molecule: VWRFHGG [P2]

Molecule: NS(=O)(=O)OC[C@@H]1C[C@@H](n2ccc3c(N[C@H]4CCc5ccccc54)ncnc32)C[C@@H]1O [MLN4924]
anticancer activities [3]: promising anticancer activities | inhibition of Nedd8 E1 [4]: potent inhibitor of the Nedd8 E1

IC50 [2]: 172 µM
Molecule: VQRYWGG [P3]

B1: Ube1 (Homo sapiens) (protein)
chain: MSSSPLSKKRRVSGPDPKPGSNCSPAQSVLSEVPSVPTNGMAKNGSEADIDEGLYSRQLYVLGHEAMKRLQTSSVLVSGLRGLGVEIAKNIILGGVKAVTLHDQGTAQWADLSSQFYLREEDIGKNRAEVSQPRLAELNSYVPVTAYTGPLVEDFLSGFQVVVLTNTPLEDQLRVGEFCHNRGIKLVVADTRGLFGQLFCDFGEEMILTDSNGEQPLSAMVSMVTKDNPGVVTCLDEARHGFESGDFVSFSEVQGMVELNGNQPMEIKVLGPYTFSICDTSNFSDYIRGGIVSQVKVPKKISFKSLVASLAEPDFVVTDFAKFSRPAQLHIGFQALHQFCAQHGRPPRPRNEEDAAELVALAQAVNARALPAVQQNNLDEDLIRKLAYVAAGDLAPINAFIGGLAAQEVMKACSGKFMPIMQWLYFDALECLPEDKEVLTEDKCLQRQNRYDGQVAVFGSDLQEKLGKQKYFLVGAGAIGCELLKNFAMIGLGCGEGGEIIVTDMDTIEKSNLNRQFLFRPWDVTKLKSDTAAAAVRQMNPHIRVTSHQNRVGPDTERIYDDDFFQNLDGVANALDNVDARMYMDRRCVYYRKPLLESGTLGTKGNVQVVIPFLTESYSSSQDPPEKSIPICTLKNFPNAIEHTLQWARDEFEGLFKQPAENVNQYLTDPKFVERTLRLAGTQPLEVLEAVQRSLVLQRPQTWADCVTWACHHWHTQYSNNIRQLLHNFPPDQLTSSGAPFWSGPKRCPHPLTFDVNNPLHLDYVMAAANLFAQTYGLTGSQDRAAVATFLQSVQVPEFTPKSGVKIHVSDQELQSANASVDDSRLEELKATLPSPDKLPGFKMYPIDFEKDDDSNFHMDFIVAASNLRAENYDIPSADRHKSKLIAGKIIPAIATTTAAVVGLVCLELYKVVQGHRQLDSYKNGFLNLALPFFGFSEPLAAPRHQYYNQEWTLWDRFEVQGLQPNGEEMTLKQFLDYFKTEHKLEITMLSQGVSMLYSFFMPAAKLKERLDQPMTEIVSRVSKRKLGRHVRALVLELCCNDESGEDVEVPYVRYTIR
kcat [5]: 0.162 ± 0.0233 s⁻¹ | kcat/Km [5]: 383 M⁻¹ s⁻¹ | kcat [6]: 0.0583 ± 0.01 s⁻¹ | kcat/Km [6]: 167 M⁻¹ s⁻¹
